# Experimental data taken from ChEMBL document CHEMBL1914380, “Polyalkoxybenzenes from plants. 5. Parsley seed extract in synthesis of azapodophyllotoxins featuring strong tubulin destabilizing activity in the sea urchin embryo and cell culture assays” (J Med Chem, 2011).
# Active and inactive are the calls of the source. No cut-off for these calls is given here.
# What was measured:
# [1] = system: Paracentrotus lividus; assay: Antimitotic activity against Paracentrotus lividus embryo assessed as cleavage alteration treated 10 to 25 mins post fertilization followed by 45 to 60 mins before the first mitotic cycle completion by sea urchin embryo assay; format: functional
# [2] = system: Paracentrotus lividus; assay: Antimitotic activity against Paracentrotus lividus embryo assessed as cleavage arrest treated 10 to 25 mins post fertilization followed by 45 to 60 mins before the first mitotic cycle completion by sea urchin embryo assay; format: functional
# [3] = system: Paracentrotus lividus; assay: Antimitotic activity against Paracentrotus lividus embryo assessed as embryo spinning treated 10 to 25 mins post fertilization followed by 45 to 60 mins before the first mitotic cycle completion by sea urchin embryo assay; format: functional
# [4] = system: A549; assay: Cytotoxicity against human A549 cells assessed as cell viability after 24 hrs by MTT assay; format: functional, cell-based; settings: A549, 24 h
# How it was run: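 A549 human lung carcinoma cells; growth inhibition measured by MTT assay. IC50 derived from dose-response curves, mean ± SD of three independent experiments.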
# [5] = system: Paracentrotus lividus; assay: Antimitotic activity against Paracentrotus lividus embryo assessed as embryo spinning up to 4 uM […] followed by 45 to 60 mins before the first mitotic cycle completion by sea urchin embryo assay; format: functional, organism-based
# [6] = system: Paracentrotus lividus; assay: Antimitotic activity against Paracentrotus lividus embryo assessed as cleavage arrest up to 4 uM […] followed by 45 to 60 mins before the first mitotic cycle completion by sea urchin embryo assay; format: functional, organism-based
# [7] = system: Paracentrotus lividus; assay: Antimitotic activity against Paracentrotus lividus embryo assessed as cleavage alteration up to 4 uM […] followed by 45 to 60 mins before the first mitotic cycle completion by sea urchin embryo assay; format: functional, organism-based
# [8] = system: A549; assay: Inhibition of microtubule polymerization in human A549 cells assessed as total disruption of interphase microtubule network at 0.1 uM after 8 hrs by immunofluorescence microscopy; format: cell-based
# How it was run: (§1)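 A549 cells incubated 8 h with compound at 0.1, 0.5, 1 and 5 μM; DMSO vehicle as negative control. Microtubules labelled by indirect immunofluorescence and examined by fluorescence microscopy. Value is the concentration giving total interphase microtubule disassembly, from three independent experiments.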
# [9] = system: A549; assay: Inhibition of microtubule polymerization in human A549 cells assessed as total disruption of interphase microtubule network at 0.5 uM after 8 hrs by immunofluorescence microscopy; format: cell-based; how it was run: as §1
# [10] = system: A549; assay: Inhibition of microtubule polymerization in human A549 cells assessed as total disruption of interphase microtubule network at 1 uM after 8 hrs by immunofluorescence microscopy; format: cell-based; how it was run: as §1
# [11] = system: A549; assay: Inhibition of microtubule polymerization in human A549 cells assessed as total disruption of interphase microtubule network at 5 uM after 8 hrs by immunofluorescence microscopy; format: cell-based; how it was run: as §1
# [12] = system: A549; assay: Induction of apoptosis in human A549 cells assessed as early apoptotic cells at 10 to 100 nM after 48 hrs by annexin-V FITC/7-ADD staining-based flow cytometric analysis; format: functional, cell-based
# [13] = system: A549; assay: Induction of apoptosis in human A549 cells assessed as late apoptotic cells at 10 to 100 nM after 48 hrs by annexin-V FITC/7-ADD staining-based flow cytometric analysis; format: functional, cell-based
# [14] = system: A549; assay: Induction of apoptosis in human A549 cells assessed as necrotic cells at 10 to 100 nM after 48 hrs by annexin-V FITC/7-ADD staining-based flow cytometric analysis; format: functional, cell-based
# [15] = system: A549; assay: Cell cycle arrest in human A549 cells assessed as accumulation of cells in G2/M phase after 24 hrs by propidium iodide staining-based flow cytometry; format: functional; settings: A549, 24 h
# [16] = system: A549; assay: Inhibition of microtubule polymerization in human A549 cells assessed as total disruption of interphase microtubule network at > 5 uM after 8 hrs by immunofluorescence microscopy; format: cell-based
Structure (SMILES),EC [1] [nM],EC [2] [nM],EC [3] [nM],IC50 [4] [nM],other results
COc1ccc(C2C3=C(O)OCC3=Nc3cc4c(cc32)OCO4)cc1 (stereo unspecified),50,200,2000,> 3200,–
COc1cc(C2C3=C(COC3=O)Nc3cn(C)nc32)c(OC)c2c1OCO2 (stereo unspecified),–,–,–,–,Activity [5]: inactive; Activity [6]: inactive; Activity [7]: inactive
COc1ccc(C2C3=C(COC3=O)Nc3cc4c(c(OC)c32)OCO4)cc1 (stereo unspecified),2000,>2000,>2000,–,–
COc1cc(C2C3=C(COC3=O)Nc3cn(C)nc32)cc2c1OCO2 (stereo unspecified),–,–,–,–,Activity [5]: inactive; Activity [6]: inactive; Activity [7]: inactive
COc1cc(C2C3=C(COC3=O)Nc3cc4c(cc32)OCO4)c(OC)c2c1OCO2 (stereo unspecified),1000,2000,>5000,–,–
COc1c(C2C3=C(COC3=O)Nc3cn(C)nc32)cc2c(c1OC)OCO2 (stereo unspecified),–,–,–,–,Activity [5]: inactive; Activity [6]: inactive; Activity [7]: inactive
COc1cc(C2C3=C(COC3=O)Nc3[nH]nc(C)c32)c(OC)c2c1OCO2 (stereo unspecified),–,–,–,–,Activity [5]: inactive; Activity [6]: inactive; Activity [7]: inactive
COc1cc(C2C3=C(COC3=O)Nc3[nH]ncc32)cc(OC)c1OC (stereo unspecified),–,–,–,–,Activity [5]: inactive; Activity [6]: inactive; Activity [7]: inactive
COc1cc(C2C3=C(COC3=O)Nc3[nH]nc(C)c32)cc(OC)c1OC (stereo unspecified),–,–,–,–,Activity [5]: inactive; Activity [6]: inactive; Activity [7]: inactive
COc1cc(OC)cc(C2C3=C(COC3=O)Nc3cc(OC)ccc32)c1 (stereo unspecified),2,10,200,–,–
COc1cc(C2C3=C(COC3=O)Nc3c2ccc2c3CCCC2)cc2c1OCO2 (stereo unspecified),5,50,100,159,–
COc1cc(C2C3=C(COC3=O)Nc3cc4c(cc32)CCC4)cc2c1OCO2 (stereo unspecified),2,20,50,264,inhibition [8]: Active; inhibition [9]: Active; inhibition [10]: Active; inhibition [11]: Active
COc1cc(C2C3=C(O)OCC3=Nc3cc4c(cc32)OCCO4)cc(OC)c1OC (stereo unspecified),200,1000,1000,9.2,inhibition [8]: Active; inhibition [9]: Active; inhibition [10]: Active; inhibition [11]: Active
COc1cc([C@@H]2C3=C(COC3=O)Nc3cc4c(cc32)OCO4)cc2c1OCO2,50,200,50,–,–
COc1cc(-c2c3c(nc4c5c(ccc24)CCCC5)COC3=O)cc2c1OCO2,200,2000,5000,–,–
COc1cc(C2C3=C(COC3=O)Nc3cn(C)nc32)cc(OC)c1OC (stereo unspecified),–,–,–,–,Activity [5]: inactive; Activity [6]: inactive; Activity [7]: inactive
COc1ccc(C2C3=C(COC3=O)Nc3[nH]ncc32)cc1 (stereo unspecified),–,–,–,–,Activity [5]: inactive; Activity [6]: inactive; Activity [7]: inactive

Structure (SMILES),EC [1] [nM],EC [2] [nM],EC [3] [nM],IC50 [4] [nM],other results
COC(=O)Nc1nc2cc(C(=O)c3cccs3)ccc2[nH]1,–,–,–,–,Activity [12]: Active; Activity [13]: inactive; Activity [14]: Active
OC1=C2C(=Nc3cc4c(cc3C2c2ccccc2)OCO4)CO1 (stereo unspecified),5,20,100,63,–
COc1ccc2c(c1)C(c1cc(OC)c3c(c1)OCO3)C1=C(COC1=O)N2 (stereo unspecified),10,50,500,282,inhibition [8]: Active; inhibition [9]: Active; inhibition [10]: Active; inhibition [11]: Active
COc1cc(C2C3=C(COC3=O)Nc3cc4c(cc32)OCCO4)cc2c1OCO2 (stereo unspecified),5,50,100,64.7,inhibition [8]: Active; inhibition [9]: Active; inhibition [10]: Active; inhibition [11]: Active; EC50 [15]: 119 nM
COc1cc(-c2c3c(nc4c5c(ccc24)CCC5)COC3=O)cc2c1OCO2,100,>4000,>5000,–,–
O=C1OCC2=C1C(c1ccc3c(c1)OCO3)c1c(ccc3ccccc13)N2 (stereo unspecified),>4000,>4000,>4000,–,–
COc1cc(-c2c3c(nc4cc5c(cc24)CCC5)COC3=O)cc2c1OCO2,100,1000,>5000,–,–
COc1c(C2C3=C(COC3=O)Nc3cc4c(cc32)OCO4)cc2c(c1OC)OCO2 (stereo unspecified),100,500,4000,–,–
COc1cc(C2C3=C(COC3=O)Nc3cc4c(c(OC)c32)OCO4)cc(OC)c1OC (stereo unspecified),2000,>2000,>2000,291,inhibition [8]: Active; inhibition [9]: Active; inhibition [10]: Active; inhibition [11]: Active
COc1cc(C2C3=C(COC3=O)Nc3cc4c(cc32)OCO4)c(OC)c(OC)c1OC (stereo unspecified),1000,4000,>10000,299,inhibition [8]: Active; inhibition [9]: Active; inhibition [10]: Active; inhibition [11]: Active
COc1cccc(C2C3=C(O)OCC3=Nc3cc4c(cc32)OCO4)c1 (stereo unspecified),5,20,100,–,–
COc1cc([C@H]2C3=C(COC3=O)Nc3cc4c(cc32)OCO4)cc2c1OCO2,5,50,–,–,–
COc1c(C2C3=C(COC3=O)Nc3[nH]nc(C)c32)cc2c(c1OC)OCO2 (stereo unspecified),–,–,–,–,Activity [5]: inactive; Activity [6]: inactive; Activity [7]: inactive
COc1cc(C2C3=C(COC3=O)Nc3ccccc32)cc2c1OCO2 (stereo unspecified),20,200,2000,534,inhibition [16]: Active
OC1=C2C(=Nc3cc4c(cc3C2c2ccc3c(c2)OCO3)OCO4)CO1 (stereo unspecified),10,50,200,–,–
COc1cc(C2C3=C(COC3=O)Nc3cc4c(c(OC)c32)OCO4)cc2c1OCO2 (stereo unspecified),50,500,2000,298,inhibition [16]: Active
